From ChEMBL document CHEMBL2331343 (Bioorg Med Chem, 2013)

Biological target: T1, 5-hydroxytryptamine receptor 2A (Homo sapiens, UniProt P28223)
Assay: Displacement of [3H]Ketanserin from 5-HT2A receptor (unknown origin) expressed in HEK293 cells by liquid scintillation counter
Format: cell-based
Details: not given

T1 sequence (P28223 whole entry): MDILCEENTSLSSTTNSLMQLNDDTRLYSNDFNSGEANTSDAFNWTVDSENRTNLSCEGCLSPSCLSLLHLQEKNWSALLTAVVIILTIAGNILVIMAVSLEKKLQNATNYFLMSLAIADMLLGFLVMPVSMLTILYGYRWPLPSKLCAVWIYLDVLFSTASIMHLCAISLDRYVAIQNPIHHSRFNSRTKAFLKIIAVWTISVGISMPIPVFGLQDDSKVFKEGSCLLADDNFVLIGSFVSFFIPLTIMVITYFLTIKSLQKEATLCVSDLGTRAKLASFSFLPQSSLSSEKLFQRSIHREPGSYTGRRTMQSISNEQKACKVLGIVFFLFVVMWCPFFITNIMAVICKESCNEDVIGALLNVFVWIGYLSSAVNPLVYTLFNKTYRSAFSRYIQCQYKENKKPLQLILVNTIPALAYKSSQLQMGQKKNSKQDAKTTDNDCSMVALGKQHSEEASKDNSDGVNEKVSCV

Row | Ki [nM] | Structure (SMILES)
1 | > 5000 | COc1cc2c(cc1O)CCN1Cc3c(ccc(O)c3OC)C[C@@H]21
2 | 480 | COc1c(O)ccc2c1CN1CCc3cc4c(cc3[C@@H]1C2)OCC4
3 | 363 | COc1c(O)ccc2c1CN1CCc3cc4c(cc3[C@@H]1C2)OCCO4

Biological target: T2, 5-hydroxytryptamine receptor 1A (Homo sapiens) (UniProt P08908)
T2 sequence (whole entry): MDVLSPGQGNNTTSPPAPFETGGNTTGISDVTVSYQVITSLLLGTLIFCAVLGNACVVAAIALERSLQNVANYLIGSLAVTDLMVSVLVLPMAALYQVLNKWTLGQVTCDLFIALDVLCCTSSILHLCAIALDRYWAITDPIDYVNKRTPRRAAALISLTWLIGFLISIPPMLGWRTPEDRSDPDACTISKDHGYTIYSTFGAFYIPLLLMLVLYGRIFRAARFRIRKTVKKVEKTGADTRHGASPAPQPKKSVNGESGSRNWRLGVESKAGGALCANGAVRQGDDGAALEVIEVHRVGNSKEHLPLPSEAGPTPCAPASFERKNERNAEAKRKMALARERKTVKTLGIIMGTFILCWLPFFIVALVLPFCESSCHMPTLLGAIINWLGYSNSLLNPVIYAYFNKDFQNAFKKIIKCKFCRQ
Assay: Inhibition of [3H]8-OH-DPAT binding to 5-HT1A receptor (unknown origin) expressed in HEK293 cells at 10 uM by liquid scintillation counter relative to control
Format: cell-based
Details: not given
In short: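 Membranes of HEK293T stably transfected with 5-HT1A, […], incubated in duplicate 50 min at 30 °C with [3H]8-OH-DPAT in 50 mM Tris, 4 mM MgCl2, pH 7.4. Nonspecific binding with 10 μM WAY100635. Filtration on GF/B, cold Tris/EDTA wash, scintillation counting.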

Row | inhibition [%] | Structure (SMILES)
4 | 50.5 | COc1cc2c(cc1O)CCN1Cc3c(ccc(OC)c3OC)C[C@@H]21
5 | 61 | COc1cc2c(cc1O)[C@@H]1Cc3cc4c(cc3CN1CC2)OCO4
6 | 30.4 | COc1cc2c(cc1OC)[C@H]1Cc3ccc(OC)c(OC)c3CN1CC2
7 | 63.6 | COc1c(O)ccc2c1CN1CCc3cc4c(cc3[C@H]1C2)OCO4
8 | 65.5 | COc1cc2c(cc1OC)[C@H]1Cc3ccc(O)c(OC)c3CN1CC2
9 | 30.5 | COc1cc2c(cc1OC)[C@@H]1Cc3ccc(OC)c(O)c3CN1CC2 [TETRAHYDROPALMATRUBINE]
10 | 55.4 | COc1cc2c(cc1O)CCN1Cc3c(ccc(OC)c3OC)C[C@H]21
11 | 76.7 | COc1cc2c(cc1O)CCN1Cc3c(ccc(O)c3OC)C[C@@H]21
12 | 84.9 | COc1cc2c(cc1OC)[C@@H]1Cc3ccc(OC)c(OC)c3CN1CC2 [TETRAHYDROPALMATINE]
13 | 60.5 | COc1cc2c(cc1O)CCN1Cc3c(ccc(OC)c3O)C[C@@H]21
14 | 6.2 | COc1cc2c(cc1OC)[C@H]1Cc3ccc(OC)c(O)c3CN1CC2
15 | 79.5 | COc1c(O)ccc2c1CN1CCc3cc4c(cc3[C@@H]1C2)OCC4
16 | 90.8 | COc1c(O)ccc2c1CN1CCc3cc4c(cc3[C@@H]1C2)OCCO4

Row | Structure (SMILES) | inhibition [%]
17 | COc1ccc2c(c1O)CN1CCc3cc4c(cc3[C@@H]1C2)OCO4 | 82.8
18 | COc1ccc2c(c1O)CN1CCc3cc4c(cc3[C@H]1C2)OCO4 | 25.5
19 | COc1cc2c(cc1O)[C@H]1Cc3ccc(OC)c(OC)c3CN1CC2 | 64.2

Biological target: T3, D(1A) dopamine receptor (Homo sapiens, UniProt P21728)
Assay: Inhibition of [3H]SCH23390 binding to dopamine D1 receptor (unknown origin) expressed in human HEK293 cells at 10 uM by liquid scintillation counter relative to control
Format: cell-based
Details: not given
In short: (§1)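 Stably transfected HEK293T D1 membranes, […], duplicate incubation 50 min at 30 °C with [3H]SCH23390 in 50 mM Tris, 4 mM MgCl2, pH 7.4. Nonspecific binding with 10 μM SCH23390. GF/B filtration, scintillation counting.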

T3 sequence (P21728 whole entry): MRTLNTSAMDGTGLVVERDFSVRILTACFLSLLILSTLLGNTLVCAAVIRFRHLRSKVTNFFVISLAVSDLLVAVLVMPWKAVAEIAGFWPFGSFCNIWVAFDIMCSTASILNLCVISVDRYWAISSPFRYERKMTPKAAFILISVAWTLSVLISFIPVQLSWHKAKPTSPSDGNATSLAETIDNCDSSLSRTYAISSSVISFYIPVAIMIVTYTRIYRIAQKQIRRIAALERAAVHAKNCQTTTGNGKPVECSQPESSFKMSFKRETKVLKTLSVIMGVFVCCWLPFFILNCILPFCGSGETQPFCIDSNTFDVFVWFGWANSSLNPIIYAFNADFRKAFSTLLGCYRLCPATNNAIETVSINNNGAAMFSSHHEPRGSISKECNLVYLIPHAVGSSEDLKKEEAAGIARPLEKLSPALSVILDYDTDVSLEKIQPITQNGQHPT

Row | inhibition [%] | Structure (SMILES)
20 | 84.1 | COc1cc2c(cc1O)CCN1Cc3c(ccc(OC)c3OC)C[C@@H]21
21 | 99.6 | COc1cc2c(cc1O)[C@@H]1Cc3cc4c(cc3CN1CC2)OCO4
22 | 39.8 | COc1cc2c(cc1OC)[C@H]1Cc3ccc(OC)c(OC)c3CN1CC2
23 | 95.8 | COc1c(O)ccc2c1CN1CCc3cc4c(cc3[C@H]1C2)OCO4
24 | 54.4 | COc1cc2c(cc1OC)[C@H]1Cc3ccc(O)c(OC)c3CN1CC2
25 | 87.7 | COc1cc2c(cc1OC)[C@@H]1Cc3ccc(OC)c(O)c3CN1CC2 [TETRAHYDROPALMATRUBINE]
26 | 88.8 | COc1cc2c(cc1O)CCN1Cc3c(ccc(OC)c3OC)C[C@H]21
27 | 98.3 | COc1cc2c(cc1O)CCN1Cc3c(ccc(O)c3OC)C[C@@H]21
28 | 96.9 | COc1cc2c(cc1OC)[C@@H]1Cc3ccc(OC)c(OC)c3CN1CC2 [TETRAHYDROPALMATINE]
29 | 95.2 | COc1cc2c(cc1O)CCN1Cc3c(ccc(OC)c3O)C[C@@H]21
30 | 35.9 | COc1cc2c(cc1OC)[C@H]1Cc3ccc(OC)c(O)c3CN1CC2
31 | 99.3 | COc1c(O)ccc2c1CN1CCc3cc4c(cc3[C@@H]1C2)OCC4
32 | 22.6 | COc1c(O)ccc2c1CN1CCc3cc4c(cc3[C@@H]1C2)OCCO4

Row | Structure (SMILES) | inhibition [%]
33 | COc1ccc2c(c1O)CN1CCc3cc4c(cc3[C@@H]1C2)OCO4 | 98.7
34 | COc1ccc2c(c1O)CN1CCc3cc4c(cc3[C@H]1C2)OCO4 | 78.9
35 | COc1cc2c(cc1O)[C@H]1Cc3ccc(OC)c(OC)c3CN1CC2 | 99.5

Biological target: T3, D(1A) dopamine receptor
Assay: Displacement of [3H]SCH23390 from dopamine D1 receptor (unknown origin) expressed in human HEK293 cells by liquid scintillation counter
Format: cell-based
Details: not given
In short: as §1

Row | Ki [nM] | Structure (SMILES)
36 | 310 | COc1cc2c(cc1O)CCN1Cc3c(ccc(OC)c3OC)C[C@@H]21
37 | 4.2 | COc1cc2c(cc1O)[C@@H]1Cc3cc4c(cc3CN1CC2)OCO4
38 | 565 | COc1c(O)ccc2c1CN1CCc3cc4c(cc3[C@H]1C2)OCO4
39 | 443 | COc1cc2c(cc1OC)[C@@H]1Cc3ccc(OC)c(O)c3CN1CC2 [TETRAHYDROPALMATRUBINE]
40 | 1190 | COc1cc2c(cc1O)CCN1Cc3c(ccc(OC)c3OC)C[C@H]21
41 | 200 | COc1cc2c(cc1O)CCN1Cc3c(ccc(O)c3OC)C[C@@H]21
42 | 231 | COc1cc2c(cc1OC)[C@@H]1Cc3ccc(OC)c(OC)c3CN1CC2 [TETRAHYDROPALMATINE]
43 | 530 | COc1cc2c(cc1O)CCN1Cc3c(ccc(OC)c3O)C[C@@H]21
44 | 7.5 | COc1c(O)ccc2c1CN1CCc3cc4c(cc3[C@@H]1C2)OCC4

Row | Structure (SMILES) | Ki [nM]
45 | COc1ccc2c(c1O)CN1CCc3cc4c(cc3[C@@H]1C2)OCO4 | 60
46 | COc1ccc2c(c1O)CN1CCc3cc4c(cc3[C@H]1C2)OCO4 | > 5000

Biological target: T1, 5-hydroxytryptamine receptor 2A
Assay: Inhibition of [3H]Ketanserin binding to 5-HT2A receptor (unknown origin) expressed in HEK293 cells at 10 uM by liquid scintillation counter relative to control
Format: cell-based
Details: not given
In short: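 Membranes of HEK293T stably transfected with 5-HT2A, […], incubated in duplicate 15 min at 37 °C with [3H]ketanserin in 50 mM Tris, 4 mM MgCl2, pH 7.4. […] GF/B filtration, cold wash, scintillation counting.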

Row | inhibition [%] | Structure (SMILES)
48 | 38 | COc1cc2c(cc1O)CCN1Cc3c(ccc(OC)c3OC)C[C@@H]21
49 | 49.9 | COc1cc2c(cc1O)[C@@H]1Cc3cc4c(cc3CN1CC2)OCO4
50 | 29.7 | COc1cc2c(cc1OC)[C@H]1Cc3ccc(OC)c(OC)c3CN1CC2
51 | 25.3 | COc1c(O)ccc2c1CN1CCc3cc4c(cc3[C@H]1C2)OCO4
52 | 27.9 | COc1cc2c(cc1OC)[C@H]1Cc3ccc(O)c(OC)c3CN1CC2
53 | 20 | COc1cc2c(cc1OC)[C@@H]1Cc3ccc(OC)c(O)c3CN1CC2 [TETRAHYDROPALMATRUBINE]
54 | 40.4 | COc1cc2c(cc1O)CCN1Cc3c(ccc(OC)c3OC)C[C@H]21
55 | 84 | COc1cc2c(cc1O)CCN1Cc3c(ccc(O)c3OC)C[C@@H]21
56 | 33 | COc1cc2c(cc1OC)[C@@H]1Cc3ccc(OC)c(OC)c3CN1CC2 [TETRAHYDROPALMATINE]
57 | 59.1 | COc1cc2c(cc1O)CCN1Cc3c(ccc(OC)c3O)C[C@@H]21
58 | 19.3 | COc1cc2c(cc1OC)[C@H]1Cc3ccc(OC)c(O)c3CN1CC2
59 | 91.7 | COc1c(O)ccc2c1CN1CCc3cc4c(cc3[C@@H]1C2)OCC4
60 | 97.3 | COc1c(O)ccc2c1CN1CCc3cc4c(cc3[C@@H]1C2)OCCO4

Row | Structure (SMILES) | inhibition [%]
61 | COc1ccc2c(c1O)CN1CCc3cc4c(cc3[C@@H]1C2)OCO4 | 49.1
62 | COc1ccc2c(c1O)CN1CCc3cc4c(cc3[C@H]1C2)OCO4 | 10.9
63 | COc1cc2c(cc1O)[C@H]1Cc3ccc(OC)c(OC)c3CN1CC2 | 40.6

Biological target: T4, 5-hydroxytryptamine receptor 1A (Homo sapiens, UniProt P08908)
T4 sequence (P08908 whole entry): T2 sequence (whole entry)
Assay: Displacement of [3H]8-OH-DPAT from 5-HT1A receptor (unknown origin) expressed in HEK293 cells by liquid scintillation counter
Format: cell-based
Details: not given

Row | Ki [nM] | Structure (SMILES)
64 | > 5000 | COc1cc2c(cc1O)CCN1Cc3c(ccc(O)c3OC)C[C@@H]21
65 | > 5000 | COc1cc2c(cc1OC)[C@@H]1Cc3ccc(OC)c(OC)c3CN1CC2 [TETRAHYDROPALMATINE]
66 | > 5000 | COc1c(O)ccc2c1CN1CCc3cc4c(cc3[C@@H]1C2)OCC4
67 | 208 | COc1c(O)ccc2c1CN1CCc3cc4c(cc3[C@@H]1C2)OCCO4

Row | Structure (SMILES) | Ki [nM]
68 | COc1ccc2c(c1O)CN1CCc3cc4c(cc3[C@@H]1C2)OCO4 | > 5000

Biological target: T5, D(2) dopamine receptor (Homo sapiens, UniProt P14416)
Assay: Displacement of [3H]spiperone from dopamine D2 receptor (unknown origin) expressed in human HEK293 cells by liquid scintillation counter
Format: cell-based
Details: not given

T5 sequence (P14416 whole entry): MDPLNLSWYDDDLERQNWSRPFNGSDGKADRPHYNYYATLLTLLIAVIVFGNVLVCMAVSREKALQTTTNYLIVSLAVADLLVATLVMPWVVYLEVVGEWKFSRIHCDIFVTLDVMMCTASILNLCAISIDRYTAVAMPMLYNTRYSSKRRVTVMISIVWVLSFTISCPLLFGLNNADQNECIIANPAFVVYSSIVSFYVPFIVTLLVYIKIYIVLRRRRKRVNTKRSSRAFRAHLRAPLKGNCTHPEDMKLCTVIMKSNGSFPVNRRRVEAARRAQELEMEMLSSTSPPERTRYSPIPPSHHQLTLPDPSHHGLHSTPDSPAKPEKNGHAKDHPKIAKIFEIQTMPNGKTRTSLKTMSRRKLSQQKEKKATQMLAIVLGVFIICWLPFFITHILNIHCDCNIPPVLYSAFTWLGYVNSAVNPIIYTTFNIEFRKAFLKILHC

Row | Ki [nM] | Structure (SMILES)
69 | 113 | COc1cc2c(cc1O)CCN1Cc3c(ccc(O)c3OC)C[C@@H]21
70 | > 5000 | COc1cc2c(cc1OC)[C@@H]1Cc3ccc(OC)c(OC)c3CN1CC2 [TETRAHYDROPALMATINE]
71 | > 5000 | COc1cc2c(cc1O)CCN1Cc3c(ccc(OC)c3O)C[C@@H]21

Row | Structure (SMILES) | Ki [nM]
72 | COc1ccc2c(c1O)CN1CCc3cc4c(cc3[C@@H]1C2)OCO4 | > 5000

Biological target: T5, D(2) dopamine receptor
Details: HEK293, at 10 µM

Row | inhibition [%] | Structure (SMILES)
73 | 63.2 | COc1cc2c(cc1O)CCN1Cc3c(ccc(OC)c3OC)C[C@@H]21
74 | 100 | COc1cc2c(cc1O)[C@@H]1Cc3cc4c(cc3CN1CC2)OCO4
75 | 20.5 | COc1cc2c(cc1OC)[C@H]1Cc3ccc(OC)c(OC)c3CN1CC2
76 | 40.5 | COc1c(O)ccc2c1CN1CCc3cc4c(cc3[C@H]1C2)OCO4
77 | 3.4 | COc1cc2c(cc1OC)[C@H]1Cc3ccc(O)c(OC)c3CN1CC2
78 | 22.7 | COc1cc2c(cc1OC)[C@@H]1Cc3ccc(OC)c(O)c3CN1CC2 [TETRAHYDROPALMATRUBINE]
79 | 71.5 | COc1cc2c(cc1O)CCN1Cc3c(ccc(OC)c3OC)C[C@H]21
80 | 94.2 | COc1cc2c(cc1O)CCN1Cc3c(ccc(O)c3OC)C[C@@H]21
81 | 85.4 | COc1cc2c(cc1OC)[C@@H]1Cc3ccc(OC)c(OC)c3CN1CC2 [TETRAHYDROPALMATINE]
82 | 79.8 | COc1cc2c(cc1O)CCN1Cc3c(ccc(OC)c3O)C[C@@H]21
83 | 1.5 | COc1cc2c(cc1OC)[C@H]1Cc3ccc(OC)c(O)c3CN1CC2
84 | 63.9 | COc1c(O)ccc2c1CN1CCc3cc4c(cc3[C@@H]1C2)OCC4
85 | 73.1 | COc1c(O)ccc2c1CN1CCc3cc4c(cc3[C@@H]1C2)OCCO4

Row | Structure (SMILES) | inhibition [%]
86 | COc1ccc2c(c1O)CN1CCc3cc4c(cc3[C@@H]1C2)OCO4 | 78
87 | COc1ccc2c(c1O)CN1CCc3cc4c(cc3[C@H]1C2)OCO4 | 20.4
